The results in this text go back to BindingDB's records for doi:10.1021/jm960652r (Genentech, 1997).

The target in experiment [1] is T1, Integrin alpha-IIb/beta-3 (Homo sapiens, UniProt P08514+P05106). Kind of experiment: Inhibition of thrombin-induced platelet aggregation assay at 20 uM.
Experiment [2] addresses T1, Integrin alpha-IIb/beta-3. Kind of experiment: Inhibition of 17.5 uM ADP-induced platelet aggregation of human platelet-rich plasma. In outline: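 Aggregation of human platelets in platelet-rich plasma. Values are the average of at least 3 determinations.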

T1 sequence (P05106 27-788 limits assumed): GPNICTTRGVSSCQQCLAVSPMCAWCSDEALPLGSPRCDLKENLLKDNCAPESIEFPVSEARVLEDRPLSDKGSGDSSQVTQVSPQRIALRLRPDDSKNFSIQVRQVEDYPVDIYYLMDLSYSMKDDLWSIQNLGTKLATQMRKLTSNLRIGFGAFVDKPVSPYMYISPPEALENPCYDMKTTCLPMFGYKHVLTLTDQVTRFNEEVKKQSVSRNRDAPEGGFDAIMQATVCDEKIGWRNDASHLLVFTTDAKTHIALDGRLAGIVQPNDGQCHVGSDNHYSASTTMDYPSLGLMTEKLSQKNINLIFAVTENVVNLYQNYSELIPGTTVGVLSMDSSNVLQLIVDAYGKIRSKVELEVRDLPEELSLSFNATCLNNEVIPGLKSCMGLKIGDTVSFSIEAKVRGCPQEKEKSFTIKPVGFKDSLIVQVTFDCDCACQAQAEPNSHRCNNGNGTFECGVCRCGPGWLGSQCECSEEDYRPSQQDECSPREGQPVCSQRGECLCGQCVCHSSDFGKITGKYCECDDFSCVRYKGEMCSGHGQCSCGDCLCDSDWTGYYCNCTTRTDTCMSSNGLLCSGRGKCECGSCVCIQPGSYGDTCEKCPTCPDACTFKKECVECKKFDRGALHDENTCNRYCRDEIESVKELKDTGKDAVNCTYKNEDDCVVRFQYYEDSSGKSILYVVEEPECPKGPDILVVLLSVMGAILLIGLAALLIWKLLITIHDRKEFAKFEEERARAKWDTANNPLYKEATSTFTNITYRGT
T1 sequence (P08514 32-887 limits assumed): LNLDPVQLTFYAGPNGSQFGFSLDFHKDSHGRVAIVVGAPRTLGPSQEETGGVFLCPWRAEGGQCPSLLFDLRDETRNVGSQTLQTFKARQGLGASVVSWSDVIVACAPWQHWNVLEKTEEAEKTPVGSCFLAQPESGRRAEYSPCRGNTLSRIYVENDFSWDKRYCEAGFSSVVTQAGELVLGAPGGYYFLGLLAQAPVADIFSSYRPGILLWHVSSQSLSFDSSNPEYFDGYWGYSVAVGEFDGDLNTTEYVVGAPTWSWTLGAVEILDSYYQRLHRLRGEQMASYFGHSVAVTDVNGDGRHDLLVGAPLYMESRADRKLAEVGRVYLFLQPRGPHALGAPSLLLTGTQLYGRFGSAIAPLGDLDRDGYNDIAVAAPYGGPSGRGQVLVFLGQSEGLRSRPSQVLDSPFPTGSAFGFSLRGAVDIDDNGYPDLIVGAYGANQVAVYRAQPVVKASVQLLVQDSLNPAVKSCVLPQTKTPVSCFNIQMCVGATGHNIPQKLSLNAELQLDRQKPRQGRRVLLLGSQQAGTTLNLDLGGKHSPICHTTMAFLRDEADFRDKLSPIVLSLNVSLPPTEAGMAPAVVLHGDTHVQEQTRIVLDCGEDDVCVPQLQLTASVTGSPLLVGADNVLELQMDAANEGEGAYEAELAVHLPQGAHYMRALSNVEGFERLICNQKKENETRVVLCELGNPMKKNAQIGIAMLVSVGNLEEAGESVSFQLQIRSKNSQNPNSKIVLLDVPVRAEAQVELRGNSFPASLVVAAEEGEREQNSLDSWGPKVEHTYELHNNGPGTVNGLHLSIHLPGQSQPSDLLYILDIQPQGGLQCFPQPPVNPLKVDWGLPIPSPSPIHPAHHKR
T1 sequence (P08514 891-1039 limits assumed): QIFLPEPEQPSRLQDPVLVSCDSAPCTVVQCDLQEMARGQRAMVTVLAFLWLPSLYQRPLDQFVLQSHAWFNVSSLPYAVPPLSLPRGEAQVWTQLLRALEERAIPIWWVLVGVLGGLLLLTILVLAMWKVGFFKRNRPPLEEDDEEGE

`CN1C(=O)CN(CCC(=O)O)C(=O)c2cc(C#Cc3ccc(C(=N)N)cc3)ccc21` [3-[7-(4-Carbamimidoyl-phenylethynyl)-1-methyl-2,5-dioxo-1,2,3,5-tetrahydro-benzo[e][1,4]diazepin-4-yl]-propionic acid(G6249)] had a half-maximal inhibitory concentration (IC50) in experiment [1] of 213 nM. This lies in the sub-micromolar range.

As for `C[C@H](CC(=O)O)N1CC(=O)N(C(C)(C)C)c2c(Cl)cc(C#Cc3ccc(C(=N)N)cc3)cc2C1=O` [(R)-3-[1-tert-Butyl-7-(4-carbamimidoyl-phenylethynyl)-9-chloro-2,5-dioxo-1,2,3,5-tetrahydro-benzo[e][1,4]diazepin-4-yl]-butyric acid], the 50% inhibitory concentration (IC50) in experiment [2] is 1300 nM.

On to `C[C@H](CC(=O)O)N1CC(=O)N(C)c2ccc(C#Cc3ccc(C(=N)N)cc3)cc2C1=O` [(R)-3-[7-(4-Carbamimidoyl-phenylethynyl)-1-methyl-2,5-dioxo-1,2,3,5-tetrahydro-benzo[e][1,4]diazepin-4-yl]-butyric acid], for which the IC50 in experiment [2] was found to be 820 nM.

Regarding `C[C@@H](CC(=O)O)N1CC(=O)N(C(C)(C)C)c2ccc(C#Cc3ccc(C(=N)N)cc3)cc2C1=O` [(S)-3-[1-tert-Butyl-7-(4-carbamimidoyl-phenylethynyl)-2,5-dioxo-1,2,3,5-tetrahydro-benzo[e][1,4]diazepin-4-yl]-butyric acid], half-maximal inhibition in experiment [2] (IC50) was put at 92 nM. Compared with the last molecule, the IC50 is about 8.9-fold lower.

With `C[C@@H](CC(=O)O)N1CC(=O)N(C(C)(C)C)c2c(Cl)cc(C#Cc3ccc(C(=N)N)cc3)cc2C1=O` [(S)-3-[1-tert-Butyl-7-(4-carbamimidoyl-phenylethynyl)-9-chloro-2,5-dioxo-1,2,3,5-tetrahydro-benzo[e][1,4]diazepin-4-yl]-butyric acid], the 50% inhibitory concentration (IC50) in experiment [1] was 60 nM; in experiment [2], 34 nM.

In the case of `C[C@@H](CC(=O)O)N1CC(=O)N(C)c2ccc(C#Cc3ccc(C(=N)N)cc3)cc2C1=O` [(S)-3-[7-(4-Carbamimidoyl-phenylethynyl)-1-methyl-2,5-dioxo-1,2,3,5-tetrahydro-benzo[e][1,4]diazepin-4-yl]-butyric acid], the concentration for half-maximal inhibition (IC50) in experiment [1] came out at 138 nM; in experiment [2], 78 nM.

With `C[C@@H](CC(=O)O)N1CC(=O)N(C)c2c(Cl)cc(C#Cc3ccc(C(=N)N)cc3)cc2C1=O` [(S)-3-[7-(4-Carbamimidoyl-phenylethynyl)-9-chloro-1-methyl-2,5-dioxo-1,2,3,5-tetrahydro-benzo[e][1,4]diazepin-4-yl]-butyric acid], the figures for the IC50 in experiment [1] and in experiment [2] were 313 nM and 159 nM, respectively.

Usually IC50 stands for the concentration needed to halve the response being measured. A low value points to inhibition by little substance.
